Among the data in PubChem BioAssay AID2692 (The Scripps Research Institute Molecular Screening Center, 2010) are current density values, retold here.

SMILES strings stand for the structures. Active and inactive are the calls of the source. The rule behind the calls is not given here.

This experiment concerns transient receptor potential cation channel subfamily N member 1 (TRPN1/NompC), zebrafish. The experiment can be described thus: zebrafish TRPN1 channel activation, late-stage follow-up, selectivity assay for TRPML3 selective agonist project, whole-cell patch clamp, HEK293 (AID 2692). The following applies: at 10 µM. Put shortly: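 System: TRPN1-expressing HEK293 cells | Buffer or medium: NaCl bath pH 7.4 plus 2-APB, CsCl/BAPTA pipette pH 7.2 | Doses: Compound at 10 µM only | Timing: 10 ms steps, holding potential +10 mV | Measured by: Whole-cell patch clamp, voltage-step series −200 to +100 mV | Measure: Capacitance-normalized current (per pF)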
On to `CC1CCN(S(=O)(=O)c2ccc(C(C)C)cc2)CC1`, for which the current density at -80 mV is -0.003 nA/pF (inactive).

Consider `Cc1ccc(S(=O)(=O)n2nccc2-c2c(-c3ccc(Cl)cc3)noc2C)cc1`, for which the current density at -80 mV is -0.004 nA/pF (inactive).

Take `CCOc1ccc(S(=O)(=O)N2CCCCCC2)c2ccccc12`: the current density at -80 mV was -0.003 nA/pF (inactive).
